Assay results published in ChEMBL document CHEMBL1255334.
Active and inactive are the calls of the source. No cut-off for these calls is given here.

Legend:
Type in all cases: functional, organism-based
[1] = test system: Mycobacterium tuberculosis; assay: Antibacterial activity against Mycobacterium tuberculosis containing pncA gene with C insertion between nucleotide -3 and -2 assessed as at 100 mg/liter
Outline: (§1)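 Clinical M. tuberculosis isolates first grown on Löwenstein-Jensen medium 3 to 4 weeks at 37°C. Radiometric BACTEC 460 test in acidified PZA test medium. Inoculum: ~McFarland 1 suspension grown in 12B medium until growth index (GI) >300. Paired vials per strain: drug-free control and PZA 100 mg/liter. Read when control GI reached 200. Resistant if PZA-vial GI >11% of control GI, susceptible if <9%.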

[2] = test system: Mycobacterium tuberculosis; assay: Antibacterial activity against Mycobacterium tuberculosis containing PZase Phe(58)>Leu mutant assessed as at 100 mg/liter; outline: as §1
[3] = test system: Mycobacterium tuberculosis; assay: Antibacterial activity against Mycobacterium tuberculosis containing PZase Pro(54)>Leu mutant assessed as at 100 mg/liter; outline: as §1
[4] = test system: Mycobacterium tuberculosis; assay: Antibacterial activity against Mycobacterium tuberculosis containing PZase Val(125)>Phe mutant assessed as at 100 mg/liter; outline: as §1
[5] = test system: Mycobacterium tuberculosis; assay: Antibacterial activity against Mycobacterium tuberculosis containing pncA gene with A(-11)>G mutation assessed as at 100 mg/liter; outline: as §1
[6] = test system: Mycobacterium tuberculosis; assay: Antibacterial activity against Mycobacterium tuberculosis containing PZase Tyr(103)>His mutant assessed as at 100 mg/liter; outline: as §1
[7] = test system: Mycobacterium tuberculosis; assay: Antibacterial activity against Mycobacterium tuberculosis containing PZase Val(125)>Asp mutant assessed as at 100 mg/liter; outline: as §1
[8] = test system: Mycobacterium tuberculosis; assay: Antibacterial activity against Mycobacterium tuberculosis containing PZase Gly(132)>Ala mutant assessed as at 100 mg/liter; outline: as §1
[9] = test system: Mycobacterium tuberculosis; assay: Antibacterial activity against Mycobacterium tuberculosis containing PZase Arg(123)>Pro mutant assessed as at 100 mg/liter; outline: as §1
[10] = test system: Mycobacterium tuberculosis; assay: Antibacterial activity against Mycobacterium tuberculosis containing PZase Cys(138)>Tyr mutant assessed as at 100 mg/liter; outline: as §1
[11] = test system: Mycobacterium tuberculosis; assay: Antibacterial activity against Mycobacterium tuberculosis containing PZase Ser(65)>Ser mutant assessed as at 100 mg/liter; outline: as §1
[12] = test system: Mycobacterium tuberculosis; assay: Antibacterial activity against Mycobacterium tuberculosis containing PZase Ile(6)>Thr mutant assessed as at 100 mg/liter; outline: as §1
[13] = test system: Mycobacterium tuberculosis; assay: Antibacterial activity against Mycobacterium tuberculosis containing PZase Met(175)>Thr mutant assessed as at 100 mg/liter; outline: as §1
[14] = test system: Mycobacterium tuberculosis; assay: Antibacterial activity against Mycobacterium tuberculosis containing PZase Gly(132)>Ser mutant assessed as at 100 mg/liter; outline: as §1
[15] = test system: Mycobacterium tuberculosis; assay: Antibacterial activity against Mycobacterium tuberculosis containing PZase Thr(142)>Lys mutant assessed as at 100 mg/liter; outline: as §1
[16] = test system: Mycobacterium tuberculosis; assay: Antibacterial activity against Mycobacterium tuberculosis containing PZase with In-frame insertion between amino acids 148 and 149 assessed as at 100 mg/liter; outline: as §1
[17] = test system: Mycobacterium tuberculosis; assay: Antibacterial activity against Mycobacterium tuberculosis containing PZase Ser(67)>Pro mutant assessed as at 100 mg/liter; outline: as §1
[18] = test system: Mycobacterium tuberculosis; assay: Antibacterial activity against Mycobacterium tuberculosis containing PZase Pro(54)>Ser mutant assessed as at 100 mg/liter; outline: as §1
[19] = test system: Mycobacterium tuberculosis; assay: Antibacterial activity against Mycobacterium tuberculosis containing pncA gene with GG insertion between nt 391 and 392 assessed as at 100 mg/liter; outline: as §1
[20] = test system: Mycobacterium tuberculosis; assay: Antibacterial activity against Mycobacterium tuberculosis containing PZase Val(155)>Gly mutant assessed as at 100 mg/liter; outline: as §1
[21] = test system: Mycobacterium tuberculosis; assay: Antibacterial activity against Mycobacterium tuberculosis containing PZase Trp(68)>Arg mutant assessed as at 100 mg/liter; outline: as §1
[22] = test system: Mycobacterium tuberculosis; assay: Antibacterial activity against Mycobacterium tuberculosis containing pncA gene with G insertion between nucleotide -33 and -32 assessed as at 100 mg/liter; outline: as §1
[23] = test system: Mycobacterium tuberculosis; assay: Antibacterial activity against Mycobacterium tuberculosis containing PZase Thr(47)>Ala mutant assessed as at 100 mg/liter; outline: as §1
[24] = test system: Mycobacterium tuberculosis; assay: Antibacterial activity against Mycobacterium tuberculosis containing pncA gene with C(174)>G mutation assessed as at 100 mg/liter; outline: as §1
[25] = test system: Mycobacterium tuberculosis; assay: Antibacterial activity against Mycobacterium tuberculosis containing PZase Leu(172)>Pro mutant assessed as at 100 mg/liter; outline: as §1
[26] = test system: Mycobacterium tuberculosis; assay: Antibacterial activity against Mycobacterium tuberculosis containing PZase Ile(90)>Ser mutant assessed as at 100 mg/liter; outline: as §1
[27] = test system: Mycobacterium tuberculosis; assay: Antibacterial activity against Mycobacterium tuberculosis containing PZase Ser(65)>Ser frameshift mutant assessed as at 100 mg/liter; outline: as §1
[28] = test system: Mycobacterium tuberculosis; assay: Antibacterial activity against Mycobacterium tuberculosis containing PZase His(51)>Gln mutant assessed as at 100 mg/liter; outline: as §1

NC(=O)c1cnccn1
Activity [1]: Active
Activity [2]: inactive
Activity [3]: inactive
Activity [4]: inactive
Activity [5]: inactive
Activity [6]: inactive
Activity [7]: inactive
Activity [8]: inactive
Activity [9]: inactive
Activity [10]: inactive
Activity [11]: Active
Activity [12]: inactive
Activity [13]: inactive
Activity [14]: inactive
Activity [15]: inactive
Activity [16]: inactive
Activity [17]: inactive
Activity [18]: inactive
Activity [19]: inactive
Activity [20]: inactive
Activity [21]: inactive
Activity [22]: Active
Activity [23]: inactive
Activity [24]: inactive
Activity [25]: inactive
Activity [26]: inactive
Activity [27]: inactive
Activity [28]: inactive
